UHRF1 MBD2 ctr: human UHRF1 methylated DNA binding inhibitors. UHRF1 binding to methylated oligo, TR-FRET. inhibition, % at 4.4 µM. 370,000 tested, 0.75% active; in the data active = inhibition above about 21%;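 note: UHRF1 SRA domain binding a hemimethylated CpG hairpin DNA probe; 0% = median of test compound wells and 100% = reference inhibitor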
Target sequence (Q96T88 whole entry, looked up, the tested form may be a part): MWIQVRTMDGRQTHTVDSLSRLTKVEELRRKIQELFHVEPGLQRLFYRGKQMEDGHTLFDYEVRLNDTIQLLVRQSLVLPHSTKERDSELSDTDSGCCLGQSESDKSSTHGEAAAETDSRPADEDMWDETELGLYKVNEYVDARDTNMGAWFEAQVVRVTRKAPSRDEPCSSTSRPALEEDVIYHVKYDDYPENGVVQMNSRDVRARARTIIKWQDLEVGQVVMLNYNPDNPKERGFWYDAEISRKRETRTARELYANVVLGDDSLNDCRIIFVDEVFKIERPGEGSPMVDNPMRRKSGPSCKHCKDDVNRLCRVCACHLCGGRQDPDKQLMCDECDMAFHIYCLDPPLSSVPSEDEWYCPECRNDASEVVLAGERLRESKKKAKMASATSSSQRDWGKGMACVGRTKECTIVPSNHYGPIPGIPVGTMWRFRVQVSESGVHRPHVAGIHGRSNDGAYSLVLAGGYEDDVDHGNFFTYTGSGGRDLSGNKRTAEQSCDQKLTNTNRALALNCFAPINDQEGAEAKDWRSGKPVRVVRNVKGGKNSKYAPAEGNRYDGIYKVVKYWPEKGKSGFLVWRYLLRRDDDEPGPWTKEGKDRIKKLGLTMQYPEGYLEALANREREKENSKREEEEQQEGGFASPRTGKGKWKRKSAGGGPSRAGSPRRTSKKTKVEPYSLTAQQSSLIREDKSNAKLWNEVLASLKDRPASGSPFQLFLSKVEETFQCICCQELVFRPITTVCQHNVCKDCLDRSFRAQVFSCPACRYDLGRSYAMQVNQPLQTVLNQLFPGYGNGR
LEDGF integ inh: blocks HIV-1 LEDGF/p75-dependent DNA integration. TR-FRET IN-LEDGF/p75 DNA integration, Eu/Cy5. inhibition, % at 3.7 µM. 370,000 tested, 0.64% active;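 active = inhibition above the screen-wide mean plus 3 SD, cut at about 13% in these data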;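 note: signal is the Cy5 over europium emission ratio at 671 and 618 nm; 0% = plate median of compound wells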
Rin1-Abl PPI inh: blocks binding of human Rin1 to Abl; P00519+Q13671; TR-FRET Rin1/Abl binding, biochemical; inhibition, % at 7.35 µM; 360,000 tested, 0.4% active; AID 588664; in the data active = inhibition above about 5%, passing the limit was not always enough
MBD2 inh: inhibitors of human MBD2 binding to methylated oligonucleotide | Q9UBB5 | TR-FRET | inhibition, % at 4.4 µM | 370,000 tested, 0.31% active | AID 686964; in the data active = inhibition above about 13%
TDP2 inh: TDP2 (human) inhibition, absorbance primary screen; recombinant TDP2, T5PNP hydrolysis, p-nitrophenol absorbance 415 nm; inhibition, % at 12.8 µM; 370,000 tested, 0.34% active; AID 720702;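 active = inhibition above the mean of all tested compounds plus 3 SD, set per campaign, cut at about 25% in these data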;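 note: 0% = DMSO with enzyme and 100% = buffer with substrate but no TDP2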
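Evaluation: % inhibition relative to enzyme-containing and enzyme-free wells. Material: recombinant human TDP2. Benchmarks: enzyme-free and DMSO wells. Timing: enzyme reaction with compound for 2 h at 37 °C. Compound dosing: 12.8 µM only. Measured by: p-Nitrophenol epi absorbance. Reagent: T5PNP substrate at 5 mM, a TopII-DNA adduct mimic. Replication: single well per compound.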
TDP2 confirm: human TDP2 inhibition, confirmation. inhibition, % at 12.8 µM. AID 743263. recombinant human TDP2, absorbance read-out. shares compounds with TDP2 inh. 1,100 tested, 22% active; in the data active = inhibition above about 25%;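 note: 0% = vehicle with enzyme and 100% = no enzyme buffer only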
IN multimer up: counter-screen for LEDGF/p75 integration inhibitors: HIV-1 integrase multimerization activators | shares compounds with LEDGF integ inh | TR-FRET HIV-1 integrase multimerization, biochemical | activation, % at 7.7 µM | 2,000 tested, 17% active | AID 1053131; in the data active = activation above about 8.9%
TRFRET interf: optically interferes with TR-FRET readout in LEDGF counter-screen; shares compounds with LEDGF integ inh; TR-FRET optical interference counterscreen, HIV-1 IN multimerization; inhibition, % at 7.7 µM; 2,000 tested, under 10 active;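 active = inhibition above the mean over all tested compounds plus 3 SD, which no compound reached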;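 note: 0% = integrase with antibodies and DMSO and 100% = antibodies without integrase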
IN-LEDGF confirm: confirmation of HIV-1 LEDGF/p75-dependent integration inhibitors; shares compounds with LEDGF integ inh; TR-FRET LEDGF/p75-dependent HIV-1 integration, biochemical; inhibition, % at 3.7 µM; 2,000 tested, 36% active; AID 1053136; in the data active = inhibition above about 14%
* hit, by the source's call; x = not tested or not shown; ! = not active in a repeat. Hits are enriched below; roughly 1.9% of the tested compounds scored in any of these assays.

SMILES	UHRF1 MBD2 ctr	LEDGF integ inh	Rin1-Abl PPI inh	MBD2 inh	TDP2 inh	TDP2 confirm	IN multimer up	TRFRET interf	IN-LEDGF confirm
COCCNC(=O)c1c(N)n(CCC(C)C)c2nc3ccccc3nc12	8.5	3.7	-2.9	-7.7	9.0	x	x	x	x
Cc1cccc(N2C(=O)NC(=O)/C(=C\C=C\c3ccco3)C2=O)c1	11.3	31.2*	-2.3	4.8	-1.1	x	0.4	-1.9	27.8*
Nc1c(C(=O)OCC2CCCO2)c2nc3ccccc3nc2n1Cc1cccs1 (configuration not stated)	-7.6	11.2	-0.2	-7.2	30.9*	7.2	x	x	x
COC(=O)C1=C(c2ccc(OC)c(OC)c2)C[C@@H]2CC[C@H]1N2C(=O)NCc1cccc2ccccc12	-0.6	1.3	1.2	0.8	7.5	x	x	x	x
O=C1CC(c2cccnc2)=NN1c1ccccc1	13.0	10.7	1.6	4.0	46.3*	12.4	x	x	x
Cn1cc(NC(=O)CCl)cn1	-3.0	0.3	-4.4	-2.3	9.4	x	x	x	x
Cc1cccc(OP(=O)(Nc2ccc(F)cc2)Oc2cccc(C)c2)c1	-1.8	-5.0	-0.5	-2.6	-17.9	x	x	x	x
CCCCNC(=O)c1c(N)n(CCCOC)c2nc3ccccc3nc12	4.4	1.2	0.4	-0.3	36.3*	1.1	x	x	x
COP(=O)(OC)Oc1ccc(C(O)C(Cl)(Cl)Cl)cc1 (configuration not stated)	1.8	1.5	-0.8	3.6	5.9	x	x	x	x
C/C(=N\NC(=O)c1ccncc1)c1c(O)n(Cc2ccccc2)c(=O)[nH]c1=O	-2.1	0.8	-0.6	-5.2	-13.5	x	x	x	x
COc1ccc(CN2C(=O)CC(=O)NC2=O)cc1	-1.3	-1.4	-4.2	4.0	-2.9	x	x	x	x
c1ccc(-n2ccnc2)cc1	2.1	2.0	1.2	-2.2	-5.4	x	x	x	x
CNc1ccc2oc(C[C@H]3O[C@@]4(CC[C@H]3C)O[C@H]([C@H](C)C(=O)c3ccc[nH]3)[C@H](C)C[C@H]4C)nc2c1C(=O)O	-4.7	10.7	5.1	-3.5	29.4*	-5.5	x	x	x
CCCCn1nnnc1C(c1ccccc1)N1CCC2(CC1)C(=O)NCN2c1ccccc1 (configuration not stated)	0.5	-1.4	1.3	-4.1	-8.3	x	x	x	x
CC(C)C[C@H]1C(=O)N2CCC[C@H]2[C@]2(O)O[C@](NC(=O)[C@@H]3C=C4c5cccc6[nH]cc(c56)C[C@H]4N(C)C3)(C(C)C)C(=O)N12	x	x	-7.6	x	x	x	x	x	x
NNc1n[nH]c(=S)n1N	0.8	-2.6	-3.4	0.8	32.9*	-4.7	x	x	x
O=C(c1cc(-c2ccc(Cl)cc2)n(-c2ccc(Cl)cc2Cl)n1)N1CCOCC1	2.7	26.2*	-2.1	3.2	-0.7	x	0.5	-2.4	-7.8
COC(=O)C1=C(c2ccccc2)C[C@@H]2CC[C@H]1N2C(=O)NCCCOC(C)C	1.9	2.5	3.0	-6.5	-3.6	x	x	x	x
CCc1ccc(N2C(=O)NC(=O)/C(=C\c3cccn3CCOc3ccc(C(C)C)cc3)C2=O)cc1	-2.8	-1.0	-2.2	3.6	7.8	x	x	x	x
O=C1C(Cc2cnc[nH]2)NC(=S)N1c1ccccc1 (configuration not stated)	-0.7	2.2	1.8	-2.8	7.2	x	x	x	x
Cc1ccc2c(c1)N(C(=O)CCC(=O)N1CCC3(CC1)OCCO3)CCO2	1.0	2.4	1.7	3.2	5.4	x	x	x	x
O=c1c2ccccc2nc(/C=C/c2ccccc2F)n1-c1ccccc1O	-2.0	-2.3	2.4	1.4	3.2	x	x	x	x
CC[C@@H](CO)NC(=O)[C@@H]1C=C2c3cccc4c3c(cn4C)C[C@H]2N(C)C1	17.0	24.6*!	-21.7	4.6	31.1*!	21.7	2.0	-7.3	13.9*
Cc1c(OC(=O)N(C)C)ccc2c1O/C(=C\c1ccco1)C2=O	3.9	17.5*	-1.5	2.2	-2.2	x	0.2	-0.6	-2.6
c1cncc(C2Nc3cccc4cccc(c34)N2)c1	-1.5	-3.0	-3.0	-2.8	0.9	x	x	x	x
SMILES	UHRF1 MBD2 ctr	LEDGF integ inh	Rin1-Abl PPI inh	MBD2 inh	TDP2 inh	TDP2 confirm	IN multimer up	TRFRET interf	IN-LEDGF confirm
Cc1ccccc1-n1c(C)cc(/C=C2/C(=O)NC(=O)N(Cc3ccco3)C2=O)c1C	11.1	49.4*	-0.2	6.8	-5.2	x	-0.6	2.1	-0.2
O=C1NC(=O)N(c2ccccc2)C(=O)/C1=C/C=C/c1ccco1	5.7	28.3*	2.8	6.9	-0.6	x	0.4	-1.8	18.6*
CN1CCN(c2ccc([N+](=O)[O-])c3no[n+]([O-])c23)CC1	-26.8	0.7	-21.6	-29.2	24.6*	26.4*	x	x	x
O=c1c2ccccc2nc(/C=C/c2ccccc2O)n1-c1ccccc1O	-3.9	0.2	-2.3	-0.6	30.1*	3.7	x	x	x
O=C1/C(=C\c2ccccc2)C2OCC=C3CN4CCC56c7ccccc7N1C5C2C3CC46 (configuration not stated)	-2.6	-0.9	-3.0	0.1	6.5	x	x	x	x
Cc1ccc(N2C(=O)NC(=O)/C(=C\C=C\c3ccco3)C2=O)cc1C	12.2	29.2*	-1.7	4.6	-1.9	x	0.8	-3.7	33.6*
CN1C2CCC1C(C(=O)Oc1ccccc1)C(c1ccc(Cl)cc1)C2 (configuration not stated)	-3.5	0.1	x	-2.6	4.8	x	x	x	x
COc1ccc(-n2c(Cc3ccccc3)nc3ccccc3c2=O)cc1	-3.0	-2.3	-0.1	0.8	8.6	x	x	x	x
COC1CC2C=C(C)C=CC=CC(=O)NC(c3ccccc3)CC=CCCC(O)CC(=O)C2=C1O (configuration not stated)	19.0	22.4*	4.8	4.7	9.3	x	4.7	-23.6	49.8*
CC1(C)CC(=O)C(C2(O)C(=O)NC(=O)NC2=O)=C(O)C1	-8.4	-0.9	9.1	-5.3	53.5*	50.4*	x	x	x
O=C1CC(=O)N(Cc2ccccc2)C(=S)N1	0.0	3.5	0.6	2.1	32.3*	8.7	x	x	x
C/C(=N\NC(=O)c1ccccc1O)c1c(O)n(Cc2ccccc2)c(=O)[nH]c1=O	-4.1	1.7	-0.5	-6.7	27.9*	4.2	x	x	x
CCOc1ccc(-n2c(CC)nc3ccccc3c2=O)cc1	0.1	39.1*	-2.3	7.6	1.8	x	-0.9	4.5	1.0
Cc1ccc(N2C(=O)NC(=O)/C(=C\C=C\c3ccco3)C2=O)cc1	7.5	40.6*	3.6	2.0	-7.0	x	-0.1	0.8	33.1*
CN(C)C(=O)Oc1ccc(Cl)c2ccccc12	5.7	4.2	-3.2	-4.6	-14.8	x	x	x	x
